Screening data: PubChem, Broad Institute
A selection: hits, their analogues and other compounds. The true share with any hit is near 5.8%.
T cruzi growth-1: blocks T. cruzi growth in NIH3T3 culture; hit rate 5.9% among 77,000; inhibition, % at 8.34 µM; T. cruzi beta-gal in NIH3T3, GalScreen luminescence, 90 h;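 active = mean inhibition above about 93%, with at least 55% of replicates each passing it, limit read from the data, passing the limit was not always enough; inconclusive = only one of those two conditions holds; inactive = neither condition holds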
KDM4C inh: blocks human GASC-1 (KDM4C) demethylase activity. hit rate 0.15% among 96,000. GST-KDM4C 2-372, H3K9me3 peptide, LANCE TR-FRET. AID 720574. inhibition, % at 12.5 µM;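 active = mean replicate inhibition above about 25%, with at least 55% of replicates also reaching it, limit read from the data, passing the limit was not always enough; inconclusive = only one of those two conditions met; inactive = neither condition met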
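Compound: one test concentration per compound; Material: GST-GASC-1 enzyme fragment 2-372; Amount: GASC-1 enzyme at 10 nM final in reaction; Also added: H3K9me3 peptide substrate, Fe(II), 2-oxoglutarate; Technique: LANCE TR-FRET; Times: 30 min demethylation and 1 h detection at room temperature.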
Pf Dd2 growth: P. falciparum Dd2 growth inhibition; SYBR Green, 72 h; stronger effect = lower value; activity change, % at 10 µM; hit rate 2.3% among 94,000; AID 1159554; in the data active = activity change below about -80%; inconclusive = no clear call, values can overlap the other calls
IDH1 mut inh: IDH1 R132H (human) inhibition | O75874 | hit rate 0.18% among 70,000 | IDH1 R132H reductase, diaphorase/resazurin fluorescence, 60 min | inhibition, % at 10 µM; in the data active = inhibition above about 34%; inconclusive = no clear call, values can overlap the other calls; inactive = below about 11%;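 also: 0% = DMSO and 100% = no enzyme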
Target sequence (O75874 whole entry R132H): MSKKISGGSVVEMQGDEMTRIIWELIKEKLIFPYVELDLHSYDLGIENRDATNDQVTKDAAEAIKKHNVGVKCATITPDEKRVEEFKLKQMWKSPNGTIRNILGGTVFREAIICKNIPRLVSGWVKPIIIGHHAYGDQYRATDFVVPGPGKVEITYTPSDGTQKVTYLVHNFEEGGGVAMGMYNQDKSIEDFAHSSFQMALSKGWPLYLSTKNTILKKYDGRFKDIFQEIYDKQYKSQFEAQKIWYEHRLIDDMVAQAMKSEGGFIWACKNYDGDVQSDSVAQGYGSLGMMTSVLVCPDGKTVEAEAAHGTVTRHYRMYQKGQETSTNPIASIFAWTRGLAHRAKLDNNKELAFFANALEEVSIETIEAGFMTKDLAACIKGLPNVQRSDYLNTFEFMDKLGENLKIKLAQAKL
T cruzi growth-2: Trypanosoma cruzi proliferation inhibition; shares compounds with T cruzi growth-1; T. cruzi beta-gal in NIH3T3, GalScreen luminescence, 90 h; inhibition, % at 8.35 µM; hit rate 72% among 5,600; AID 651739;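 active = mean replicate inhibition above about 95% and at least 55% of replicates individually reaching it, limit read from the data; inconclusive = only one of the two criteria is met; inactive = neither criterion is met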
T cruzi growth-3: inhibitors of T. cruzi proliferation; hit rate 21% among 5,600; shares compounds with T cruzi growth-1; T. cruzi beta-gal in NIH3T3, GalScreen luminescence, 90 h; inhibition, % at 2.09 µM;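 active = mean inhibition above about 95%, with at least 55% of replicates also reaching it, limit read from the data; inconclusive = meets just one of the two conditions; inactive = meets neither condition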;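 also: plate controls were neutral control median for no effect and positive control median for full effect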
3T3 cytotox: NIH/3T3 (mouse) viability loss. shares compounds with T cruzi growth-1. NIH/3T3 viability, CellTiter-Glo ATP luminescence, 90 h. cytotoxicity (signal decrease), % at 8.35 µM. hit rate 14% among 5,600. AID 651742;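 active = mean signal decrease across replicates above about 35% based on untreated-well scatter, with enough replicates individually passing, limit read from the data; inconclusive = no rule stated though some were filed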;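 also: 0% = median of neutral control wells and 100% = median of positive control wells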
NIH3T3 tox 2: cytotoxicity in mouse NIH/3T3 fibroblasts; NIH/3T3 viability, CellTiter-Glo ATP luminescence, 90 h; inhibition, % at 24.9 µM; shares compounds with T cruzi growth-1; AID 651744; hit rate 56% among 5,600;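 active = mean loss of cell viability signal at or above a set limit, and enough replicates individually reaching it; inconclusive = meets only the mean limit or only the replicate share; inactive = meets neither condition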;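 also: 0% = median of neutral control wells and 100% = median of positive control wells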
* hit, by the source's call; ? = inconclusive; . = no result given; + = active, no number; ! = not active in a repeat.

SMILES	T cruzi growth-1	KDM4C inh	Pf Dd2 growth	IDH1 mut inh	T cruzi growth-2	T cruzi growth-3	3T3 cytotox	NIH3T3 tox 2
CCN1[C@H](C(=O)N(C)C)[C@@H](CO)[C@@H]2Cn3c(ccc(-c4cccc(C(=O)N(C)C)c4)c3=O)[C@@H]21	100*	0	.	.	51	18	8	-6
COc1ccc(CN(C)C[C@H]2Oc3c(NC(=O)Nc4ccc(OC)cc4)cccc3C(=O)N([C@@H](C)CO)C[C@H]2C)cc1	-27	0	-30	2	.	.	.	.
COc1ccccc1-c1ccc([C@H]2[C@@H](CO)N3CCCCN(C(=O)NC4CCCC4)C[C@@H]23)cc1	100*	0	25	.	109*	81	-11	34*
O=C(COc1ccccc1[N+](=O)[O-])Nc1cc(-c2nc3ccccc3s2)c(Cl)cc1Cl	.	.	.	0	.	.	.	.
CC(C)CC#Cc1ccc2c(c1)O[C@H](CN(C)Cc1cncnc1)[C@@H](C)CN([C@H](C)CO)S2(=O)=O	103*	2	-32	-3	94	106*	47*	61*
C[C@@H]1CN([C@@H](C)CO)C(=O)c2cc(C#CCN(C)C)cnc2O[C@H]1CN(C)Cc1ccc(-c2ccccc2)cc1	102*	3	-61	-10	109*	116*!	40*	104*
CCc1cccc(OCC(=O)Nc2cc([N+](=O)[O-])ccc2O)c1	.	.	.	-1	.	.	.	.
C[C@@H]1CCCCO[C@@H](CN(C)C(=O)C2CCCCC2)[C@@H](C)CN([C@@H](C)CO)C(=O)c2cc(NC(=O)Nc3ccc(C(F)(F)F)cc3)ccc2O1	120*	0	?	.	96*	117*	38*	64*
COCC(=O)N1[C@@H](C#N)[C@H](c2ccc(C#Cc3ccccc3F)cc2)[C@@H]1CO	101*	0	-8	.	103*	7	-7	7
COc1ccc(OC(C)c2nc(-c3ccccn3)no2)cc1 (configuration not stated)	.	.	.	-1	.	.	.	.
COCC(=O)N1CC[C@@H]2[C@H]1c1cc(-c3cccc(F)c3)ccc1N(C)[C@H]2CO	102*	1	25	.	107*	77	-5	4
Cc1ccc(S(=O)(=O)N(C)C[C@@H]2OCCCC[C@@H](C)Oc3ccc(NC(=O)Cc4ccccc4)cc3C(=O)N([C@@H](C)CO)C[C@H]2C)cc1	64	1	-70	0	.	.	.	.
CCC1(C)Cc2ccccc2-c2nc(NCCCO)n(-c3ccc(C)cc3)c(=O)c21 (configuration not stated)	.	.	.	0	.	.	.	.
C[C@@H]1CN([C@H](C)CO)S(=O)(=O)c2ccc(-c3ccncc3)cc2O[C@H]1CN(C)C(=O)c1cccc(F)c1	113*	-1	-41	0	84	78	2	47*
CC(=O)c1cccc(NC(=O)Nc2nn(Cc3c(F)cccc3Cl)cc2Br)c1	.	.	.	0	.	.	.	.
COc1ccc(NC(=O)Nc2ccc3c(c2)C(=O)N([C@@H](C)CO)C[C@@H](C)[C@@H](CN(C)Cc2ccc(-c4ccccc4)cc2)O3)cc1	100*	-3	21	2	104*	108*	55*	84*
NC(=O)CSCC(=O)Nc1ccccc1F	.	.	.	0	.	.	.	.
CN(C)CC#Cc1ccc([C@@H]2[C@H](CO)N3CCCCN(C(=O)Nc4ccccc4F)C[C@@H]23)cc1	102*	4	-40	.	?	93	-8	39*
COC(=O)c1c(-c2cccc(C)c2)csc1NC(=O)c1ccccc1[N+](=O)[O-]	.	.	.	0	.	.	.	.
CC(=O)N(C)C[C@@H]1Oc2cc(C#CC3CCCC3)ccc2S(=O)(=O)N([C@@H](C)CO)C[C@@H]1C	88	0	-40	.	.	.	.	.
